In ChEMBL document CHEMBL4011658 (J Med Chem, 2017):
Values after ≈ are worked out from the molar mass of the structure shown. Active and inactive are the calls of the source. No cut-off for these calls is given here.

Experiments:
[1] = test system: Escherichia coli; test: Antibacterial activity against Escherichia coli ATCC 35218 after 16 to 20 hrs by alamar blue dye based CLSI method; format: functional
[2] = test system: Cryptococcus neoformans; test: Antifungal activity against Cryptococcus neoformans ATCC 350 after 70 to 74 hrs by alamar blue dye based CLSI method; format: functional
[3] = test system: Candida; test: Antifungal activity against Candida; format: functional
[4] = test system: Cryptococcus neoformans; test: Induction of membrane permeabilization in Cryptococcus neoformans ATCC 350 at 0.39 ug/ml after 1 hr using FITC labeled compound by confocal microscopic analysis; format: functional
[5] = test system: BT-549; test: Cytotoxicity against human BT549 cells assessed as reduction in cell viability after 48 hrs by neutral red uptake assay; format: cell-based; conditions: bt-549, 48 h
Outline: (§1)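 Cells seeded at 25 000 per well and grown 24 h to confluence, then exposed to peptides up to 10 μg/mL for 48 h; viability by modified neutral red uptake; doxorubicin positive control, DMSO negative control.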

[6] = test system: Vero; test: Cytotoxicity against African green monkey Vero cells assessed as reduction in cell viability after 48 hrs by neutral red uptake assay; format: cell-based; conditions: chlorocebus sabaeus; outline: as §1
[7] = test system: Cryptococcus neoformans; test: Synergistic antifungal activity against Cryptococcus neoformans ATCC 350 assessed as fold reduction in amphotericin B MIC by checkerboard method relative to amphotericin B alone; format: functional
[8] = test system: Cryptococcus neoformans; test: Antifungal activity against Cryptococcus neoformans ATCC 90113 after 70 to 74 hrs by alamar blue dye based CLSI method; format: functional
[9] = test system: Cryptococcus neoformans; test: Fungicidal activity against Cryptococcus neoformans ATCC 350 at 0.39 ug/ml up to 4 hrs by time kill assay; format: functional
[10] = Selectivity index, ratio of cytotoxicity against African green monkey VERO cells to IC50 for methicillin-resistant Staphylococcus aureus ATCC 33591; format: toxicity, cell-based; conditions: read-out: Selectivity Index
Outline: (§2)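 Selectivity index is the ratio CTX/IC50. For CTX, cells were seeded at 25 000 per well and grown 24 h, then given peptide up to 10 μg/mL for 48 h, with neutral red uptake read-out. […] OD530 was read before and after 16−20 h at 35 °C.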

[11] = test system: Aspergillus; test: Antifungal activity against Aspergillus; format: functional
[12] = test system: LLC-PK1; test: Cytotoxicity against pig LLC-PK1 cells assessed as reduction in cell viability after 48 hrs by neutral red uptake assay; format: cell-based, Sus scrofa; conditions: llc-pk1, 48 h; outline: as §1
[13] = Selectivity index, ratio of cytotoxicity against human SKOV3 cells to IC50 for methicillin-resistant Staphylococcus aureus ATCC 33591; format: toxicity, cell-based; conditions: read-out: Selectivity Index; outline: as §2
[14] = Selectivity index, ratio of cytotoxicity against African green monkey VERO cells to IC50 for Cryptococcus neoformans ATCC 90113; format: toxicity, cell-based; conditions: read-out: Selectivity Index
[15] = Selectivity index, ratio of cytotoxicity against pig LLC-PK1 cells to IC50 for methicillin-resistant Staphylococcus aureus ATCC 33591; format: toxicity, cell-based; conditions: read-out: Selectivity Index; outline: as §2
[16] = test system: Staphylococcus aureus; test: Antibacterial activity against methicillin-resistant Staphylococcus aureus ATCC 33591 after 16 to 20 hrs by alamar blue dye based CLSI method; format: functional
[17] = Selectivity index, ratio of cytotoxicity against human SK-MEL cells to IC50 for Staphylococcus aureus ATCC 29213; format: toxicity, cell-based; conditions: read-out: Selectivity Index
Outline: (§3)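 Selectivity index is the ratio CTX/IC50. For CTX, cells were seeded at 25 000 per well and grown 24 h, then exposed to peptide up to 10 μg/mL for 48 h, with viability by neutral red uptake. […] The inoculum was 5 × 10^5 CFU/mL, with OD530 read before and after incubation.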

[18] = Selectivity index, ratio of cytotoxicity against human SKOV3 cells to IC50 for Cryptococcus neoformans ATCC 90113; format: toxicity, cell-based; conditions: read-out: Selectivity Index
[19] = test system: Cryptococcus neoformans; test: Induction of morphological changes in Cryptococcus neoformans ATCC 350 assessed as cell wall breakage at 0.39 ug/ml after 1 hr by uranyl acetate/lead acetate staining based scanning electron microscopic analysis; format: functional
[20] = Selectivity index, ratio of cytotoxicity against human SKOV3 cells to IC50 for Staphylococcus aureus ATCC 29213; format: toxicity, cell-based; conditions: read-out: Selectivity Index; outline: as §3
[21] = test system: Cryptococcus neoformans; test: Disruption of plasma membrane in Cryptococcus neoformans ATCC 350 at 0.39 ug/ml after 1 hr by uranyl acetate/lead acetate staining based transmission electron microscopic analysis; format: functional
[22] = Selectivity index, ratio of cytotoxicity against human SK-MEL cells to IC50 for methicillin-resistant Staphylococcus aureus ATCC 33591; format: toxicity, cell-based; conditions: read-out: Selectivity Index; outline: as §2
[23] = test system: Cryptococcus neoformans; test: Synergistic antifungal activity against Cryptococcus neoformans ATCC 350 in presence of fluconazole by checkerboard method; format: functional
[24] = Selectivity index, ratio of cytotoxicity against human SK-MEL cells to IC50 for Cryptococcus neoformans ATCC 90113; format: toxicity, cell-based; conditions: read-out: Selectivity Index
[25] = test system: Cryptococcus neoformans; test: Synergistic antifungal activity against Cryptococcus neoformans ATCC 350 assessed as fold reduction in MIC in presence of fluconazole by checkerboard method relative to control; format: functional
[26] = Selectivity index, ratio of cytotoxicity against African green monkey VERO cells to IC50 for Staphylococcus aureus ATCC 29213; format: toxicity, cell-based; conditions: read-out: Selectivity Index; outline: as §3
[27] = Selectivity index, ratio of cytotoxicity against human BT549 cells to IC50 for methicillin-resistant Staphylococcus aureus ATCC 33591; format: toxicity, cell-based; conditions: read-out: Selectivity Index; outline: as §2
[28] = test system: Cryptococcus neoformans; test: Synergistic antifungal activity against Cryptococcus neoformans ATCC 350 assessed as fold reduction in MIC in presence of amphotericin B by checkerboard method relative to control; format: functional
[29] = test system: Cryptococcus neoformans; test: Disruption of cell wall membrane in Cryptococcus neoformans ATCC 350 at 0.39 ug/ml after 1 hr by uranyl acetate/lead acetate staining based transmission electron microscopic analysis; format: functional
[30] = Selectivity index, ratio of cytotoxicity against human BT549 cells to IC50 for Staphylococcus aureus ATCC 29213; format: toxicity, cell-based; conditions: read-out: Selectivity Index; outline: as §3
[31] = test system: Cryptococcus neoformans; test: Synergistic antifungal activity against Cryptococcus neoformans ATCC 350 assessed as fold reduction in fluconazole MIC by checkerboard method relative to fluconazole alone; format: functional
[32] = Metabolic stability of the compound assessed as trypsin (unknown origin)-mediated compound hydrolysis at compound to trypsin ratio of 100 to 0.5 after 2 hrs by RP-HPLC analysis; format: ADME; conditions: human
Outline: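 Peptide:trypsin 100:0.5 mol/mol in 0.1 M NH4CO3, 0.1 mM CaCl2, pH 8.3, shaken at 37 °C, 200 rpm; aliquot analysed by RP-HPLC, retention time and peak intensity compared with untreated peptide; 2 h sampling per results text.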

[33] = test system: Cryptococcus neoformans; test: Induction of nuclear fragmentation in Cryptococcus neoformans ATCC 350 at 0.39 ug/ml after 1 hr by DAPI staining based confocal microscopic analysis; format: functional
[34] = test system: Staphylococcus aureus; test: Antibacterial activity against Staphylococcus aureus ATCC 29213 after […] hrs by alamar blue dye based CLSI method; format: functional
[35] = Selectivity index, ratio of cytotoxicity against pig LLC-PK1 cells to IC50 for Cryptococcus neoformans ATCC 90113; format: toxicity, cell-based; conditions: read-out: Selectivity Index
[36] = test system: Cryptococcus neoformans; test: Induction of membrane permeabilization in Cryptococcus neoformans ATCC 350 assessed as increase in propidium iodide uptake at 0.39 ug/ml after 1 hr by confocal microscopic analysis; format: functional
[37] = test system: Cryptococcus neoformans; test: Synergistic antifungal activity against Cryptococcus neoformans ATCC 350 in presence of amphotericin B by checkerboard method; format: functional
[38] = test system: SK-MEL; test: Cytotoxicity against human SK-MEL cells assessed as reduction in cell viability after 48 hrs by neutral red uptake assay; format: cell-based; outline: as §1
[39] = Selectivity index, ratio of cytotoxicity against human BT549 cells to IC50 for Cryptococcus neoformans ATCC 90113; format: toxicity, cell-based; conditions: read-out: Selectivity Index
[40] = test system: SK-OV-3; test: Cytotoxicity against human SKOV3 cells assessed as reduction in cell viability after 48 hrs by neutral red uptake assay; format: cell-based; conditions: sk-ov-3, 48 h; outline: as §1
[41] = Selectivity index, ratio of cytotoxicity against pig LLC-PK1 cells to IC50 for Staphylococcus aureus ATCC 29213; format: toxicity, cell-based; conditions: read-out: Selectivity Index; outline: as §3

COC(=O)[C@H](Cc1c[nH]c(-c2ccc(-c3ccccc3)cc2)n1)NC(=O)[C@H](Cc1c[nH]c2ccccc12)NC(=O)[C@@H](N)Cc1c[nH]c(-c2ccc(-c3ccccc3)cc2)n1
Activity [1]: inactive
MIC [2]: 0.44 µM (≈ 0.351 µg/mL)
Activity [3]: inactive
Activity [4]: Active
Activity [5]: > 10 µg/mL
Activity [6]: > 10 µg/mL
fold change (FC) [7]: 16
IC50 [8]: 0.35 µg/mL (≈ 0.439 µM)
MFC [8]: 0.63 µg/mL (≈ 0.791 µM)
MIC [8]: 0.63 µg/mL (≈ 0.791 µM)
Activity [9]: Active
selectivity ratio [10]: > 5.18
Activity [11]: inactive
Activity [12]: > 10 µg/mL
selectivity ratio [13]: > 5.18
selectivity ratio [14]: > 28.6
selectivity ratio [15]: > 5.18
IC50 [16]: 1.93 µg/mL (≈ 2.42 µM)
MBC [16]: 10 µg/mL (≈ 12.5 µM)
MIC [16]: 5 µg/mL (≈ 6.27 µM)
selectivity ratio [17]: > 3.9
selectivity ratio [18]: > 28.6
Activity [19]: Active
selectivity ratio [20]: > 3.9
Activity [21]: Active
selectivity ratio [22]: > 5.18
fractional inhibitory concentration index (FICI) [23]: 0.308
selectivity ratio [24]: > 28.6
fold change (FC) [25]: 16
selectivity ratio [26]: > 3.9
selectivity ratio [27]: > 5.18
fold change (FC) [28]: 32
Activity [29]: Active
selectivity ratio [30]: > 3.9
fold change (FC) [31]: 4
Stability [32]: Stable
Activity [33]: Active
IC50 [34]: 2.56 µg/mL (≈ 3.21 µM)
MBC [34]: > 20 µg/mL
MIC [34]: > 20 µg/mL
selectivity ratio [35]: > 28.6
Activity [36]: Active
fractional inhibitory concentration index (FICI) [37]: 0.092
Activity [38]: > 10 µg/mL
selectivity ratio [39]: > 28.6
Activity [40]: > 10 µg/mL
selectivity ratio [41]: > 3.9
